Activity calls are given as the source filed them. The rule behind the calls is not given here.
Key:
[1] = target: 4-aminobutyrate aminotransferase, mitochondrial (Rattus norvegicus) (UniProt P50554); test: In vitro inhibition of succinate formation in the synaptosomal Gamma-amino-N-butyrate transaminase assay at 100 uM; assay type: functional
Method in brief: (§1)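 Rat whole brain minus cerebellum was homogenized at 4 °C in 0.32 M sucrose and spun at 1000g for 10 min, then at 27000g for 20 min to give the P₂ synaptosome pellet. Uptake and transaminase were measured together: 100 μM compound with 25 μM [³H]GABA in Krebs-Ringer phosphate buffer, 10 min at room temperature. Reactions were stopped with 1 mM GABA plus 1 mM succinic acid and centrifuged. Supernatant went onto Dowex 50 and tissue radioactivity was counted. Results are given as % of drug-free control.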

[2] = target: GABA transporter (Rattus norvegicus) (UniProt P31647+P23978+P31646+P48056); test: In vitro maximal effect for synaptosomal GABA uptake at 100 uM; assay type: functional; method in brief: as §1
[3] = target: GABA-A receptor; anion channel; test: Inhibition of 2 nM [3H]muscimol binding to Gamma-aminobutyric acid (GABA-A) receptor in rat brain crude synaptic membranes; assay type: cell membranes, Membrane
[4] = species on record: Rattus norvegicus; test: […] effect on [3H]-GABA release from rat cortical synaptosomes at 100 uM (No effect); assay type: functional; conditions: Brain

Chain of GABA transporter (Rattus norvegicus) (P31646 whole entry, looked up): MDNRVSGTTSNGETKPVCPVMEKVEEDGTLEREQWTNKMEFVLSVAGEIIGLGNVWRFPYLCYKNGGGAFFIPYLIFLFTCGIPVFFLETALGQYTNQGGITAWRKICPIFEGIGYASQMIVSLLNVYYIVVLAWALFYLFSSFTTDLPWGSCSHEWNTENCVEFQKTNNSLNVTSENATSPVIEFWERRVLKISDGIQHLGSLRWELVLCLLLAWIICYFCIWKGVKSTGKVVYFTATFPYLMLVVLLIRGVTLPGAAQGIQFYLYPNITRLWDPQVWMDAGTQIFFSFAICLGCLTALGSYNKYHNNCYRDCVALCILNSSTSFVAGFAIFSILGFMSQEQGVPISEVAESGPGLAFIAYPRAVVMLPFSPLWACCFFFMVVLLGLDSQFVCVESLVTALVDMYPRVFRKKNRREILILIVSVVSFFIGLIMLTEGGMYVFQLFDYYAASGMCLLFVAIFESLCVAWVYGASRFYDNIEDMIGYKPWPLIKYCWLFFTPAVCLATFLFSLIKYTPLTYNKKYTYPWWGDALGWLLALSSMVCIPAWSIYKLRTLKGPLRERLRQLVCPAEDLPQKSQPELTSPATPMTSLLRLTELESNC
Chain of GABA transporter (Rattus norvegicus) (P31647 whole entry, looked up): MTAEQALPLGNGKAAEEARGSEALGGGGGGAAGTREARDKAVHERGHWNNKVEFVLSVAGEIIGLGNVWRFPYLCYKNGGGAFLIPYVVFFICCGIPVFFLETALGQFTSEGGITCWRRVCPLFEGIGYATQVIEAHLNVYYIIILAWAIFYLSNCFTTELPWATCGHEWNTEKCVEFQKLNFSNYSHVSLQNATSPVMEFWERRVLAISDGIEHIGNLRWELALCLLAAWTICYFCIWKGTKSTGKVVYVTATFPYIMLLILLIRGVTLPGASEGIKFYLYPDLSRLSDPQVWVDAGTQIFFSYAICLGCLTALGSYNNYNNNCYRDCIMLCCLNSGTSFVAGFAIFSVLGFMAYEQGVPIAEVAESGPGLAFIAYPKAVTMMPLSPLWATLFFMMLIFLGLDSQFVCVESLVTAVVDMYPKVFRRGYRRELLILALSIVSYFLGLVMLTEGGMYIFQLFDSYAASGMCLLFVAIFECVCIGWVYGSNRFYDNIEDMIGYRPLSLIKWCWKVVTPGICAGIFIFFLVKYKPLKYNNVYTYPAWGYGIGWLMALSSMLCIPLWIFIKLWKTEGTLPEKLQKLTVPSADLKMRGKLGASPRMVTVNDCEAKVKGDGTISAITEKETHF
Chain of GABA transporter (Rattus norvegicus) (P48056 whole entry, looked up): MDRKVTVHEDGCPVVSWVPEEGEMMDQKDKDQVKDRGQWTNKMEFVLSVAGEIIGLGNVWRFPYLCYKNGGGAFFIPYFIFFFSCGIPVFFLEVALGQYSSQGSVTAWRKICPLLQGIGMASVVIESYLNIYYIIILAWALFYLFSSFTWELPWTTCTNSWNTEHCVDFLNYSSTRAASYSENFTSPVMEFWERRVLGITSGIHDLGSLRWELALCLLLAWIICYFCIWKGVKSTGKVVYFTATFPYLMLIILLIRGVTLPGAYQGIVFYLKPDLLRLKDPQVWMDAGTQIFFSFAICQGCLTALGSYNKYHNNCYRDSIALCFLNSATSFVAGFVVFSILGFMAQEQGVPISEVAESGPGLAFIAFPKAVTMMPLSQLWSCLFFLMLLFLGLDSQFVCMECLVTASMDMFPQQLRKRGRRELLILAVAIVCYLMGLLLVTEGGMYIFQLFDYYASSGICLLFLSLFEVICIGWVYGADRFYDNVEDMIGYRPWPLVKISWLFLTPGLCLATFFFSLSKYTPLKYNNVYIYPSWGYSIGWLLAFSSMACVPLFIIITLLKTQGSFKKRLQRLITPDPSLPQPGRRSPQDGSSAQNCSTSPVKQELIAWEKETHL
Chain of 4-aminobutyrate aminotransferase, mitochondrial (Rattus norvegicus) (P50554 28-500 limits assumed): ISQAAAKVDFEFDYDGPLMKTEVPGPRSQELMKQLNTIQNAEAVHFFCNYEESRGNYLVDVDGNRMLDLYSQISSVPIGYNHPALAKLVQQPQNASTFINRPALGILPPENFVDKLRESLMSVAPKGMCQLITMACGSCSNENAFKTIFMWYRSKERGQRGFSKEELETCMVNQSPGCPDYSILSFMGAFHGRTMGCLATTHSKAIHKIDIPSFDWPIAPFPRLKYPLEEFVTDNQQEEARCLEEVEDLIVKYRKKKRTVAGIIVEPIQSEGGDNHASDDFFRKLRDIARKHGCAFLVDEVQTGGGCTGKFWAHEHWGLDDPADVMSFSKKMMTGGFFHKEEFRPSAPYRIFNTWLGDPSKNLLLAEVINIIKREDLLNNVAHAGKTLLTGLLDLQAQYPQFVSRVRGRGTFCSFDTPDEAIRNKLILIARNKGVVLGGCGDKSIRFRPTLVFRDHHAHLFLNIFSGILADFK

inhibition [1] | Effect [2] | IC50 [3] | Compound | Activity [4]
30% | 30% | > 20 µM | CC1=NS(=O)(=O)c2ccc(CN(C)C)cc2N1 | inactive
30% | 30% | > 20 µM | CN1C(=O)Nc2cc(CN)ccc2S1(=O)=O | inactive
70% | – | – | O=C(O)C1CCCNC1 (stereo unspecified) | –
30% | 30% | > 20 µM | CC1=NS(=O)(=O)c2c(CN)cccc2N1 | inactive
60% | – | – | NC(=O)C(=O)O | –

More lines, now with the values behind:

Compound | inhibition [1] | Effect [2] | IC50 [3] | Activity [4]
CN1C(=O)Nc2cccc(CN)c2S1(=O)=O | 30% | 30% | > 20 µM | inactive
CN(C)Cc1ccc2c(c1)NC(=O)N(C)S2(=O)=O | 30% | 30% | > 20 µM | inactive
CC1=NS(=O)(=O)c2ccc(CN)cc2N1 | 30% | 30% | > 20 µM | inactive
